Experimental data from ChEMBL document CHEMBL1156240, “Papyriferic acid derivatives as reversal agents of multidrug resistance in cancer cells” (Bioorg Med Chem, 2010).

How the values were obtained:
[1] = tested on: KB-C2; test: Inhibition of P-gp-mediated multidrug-resistance in human KB-C2 cells assessed as increase in colchicine-induced cytotoxicity at 1 ug/ml after 48 hrs by MTT assay; format: cell-based
[2] = Cytotoxicity against human multidrug-resistant KB-C2 cells after 48 hrs by MTT assay; format: functional, cell-based; conditions: KB-C2, 48 h
Summary of the method: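 Seeded 5 × 10³ cells/well, preincubated 24 h, then compounds at 2, 10, 50, 100 µg/mL in medium (0.5% DMSO final) for 48 h. MTT 0.5 mg/mL for 4 h, formazan dissolved in DMSO, OD 540 nm; IC50 relative to vehicle controls.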

[3] = tested on: KB-C2; test: Inhibition of P-gp-mediated multidrug-resistance in human KB-C2 cells assessed as increase in colchicine-induced cytotoxicity at 5 ug/ml after 48 hrs by MTT assay; format: cell-based
[4] = tested on: KB; test: Cytotoxicity against human KB cells after 48 hrs by MTT assay; format: functional, cell-based

| Structure (SMILES) | fold change (FC) [1] | IC50 [2] [µM] | fold change (FC) [3] | IC50 [4] [µM] |
| --- | --- | --- | --- | --- |
| CCCNC(=O)CC(=O)O[C@@H]1CC[C@]2(C)[C@H]3C[C@@H](OC(C)=O)[C@@H]4[C@@H]([C@]5(C)CC[C@H](C(C)(C)OC(=O)C(=O)NCCC)O5)CC[C@@]4(C)[C@]3(C)CC[C@H]2C1(C)C | 1.2 | 26.6 | 68.8 | 24.8 |
| COC(=O)CC(=O)O[C@@H]1CC[C@]2(C)[C@H]3C[C@@H](OC(C)=O)[C@@H]4[C@@H]([C@]5(C)CC[C@H](C(C)(C)O)O5)CC[C@@]4(C)[C@]3(C)CC[C@H]2C1(C)C [METHYL PAPYRIFERATE] | 1.5 | 32.1 | 51.6 | 26.7 |
| CC(=O)O[C@@H]1C[C@@H]2[C@@]3(C)CC[C@@H](OC(=O)CC(=O)N(C)C)C(C)(C)[C@@H]3CC[C@@]2(C)[C@]2(C)CC[C@H]([C@]3(C)CC[C@H](C(C)(C)O)O3)[C@@H]12 | 2.4 | 28 | 87.5 | 25.2 |
| CNC(=O)CC(=O)O[C@@H]1CC[C@]2(C)[C@H]3C[C@@H](OC(C)=O)[C@@H]4[C@@H]([C@]5(C)CC[C@H](C(C)(C)O)O5)CC[C@@]4(C)[C@]3(C)CC[C@H]2C1(C)C | 4.7 | 43.1 | 74.4 | 40.9 |
| COC(=O)CC(=O)O[C@@H]1CC[C@]2(C)[C@H]3CC[C@@H]4[C@@H]([C@]5(C)CC[C@H](C(C)(C)O)O5)CC[C@@]4(C)[C@]3(C)CC[C@H]2C1(C)C | 1.1 | 56.6 | 14.8 | 45.4 |
| CC(=O)O[C@@H]1C[C@@H]2[C@@]3(C)CC[C@@H](OC(=O)CC(=O)NC(C)(C)C)C(C)(C)[C@@H]3CC[C@@]2(C)[C@]2(C)CC[C@H]([C@]3(C)CC[C@H](C(C)(C)O)O3)[C@@H]12 | 1.1 | 47.9 | 9.8 | 40.5 |
| CCNC(=O)CC(=O)O[C@@H]1CC[C@]2(C)[C@H]3C[C@@H](OC(C)=O)[C@@H]4[C@@H]([C@]5(C)CC[C@H](C(C)(C)O)O5)CC[C@@]4(C)[C@]3(C)CC[C@H]2C1(C)C | 2.6 | 43.9 | 53.9 | 39.7 |
| CC(=O)O[C@@H]1C[C@@H]2[C@@]3(C)CC[C@@H](OC(=O)CC(=O)OC(C)(C)C)C(C)(C)[C@@H]3CC[C@@]2(C)[C@]2(C)CC[C@H]([C@]3(C)CC[C@H](C(C)(C)O)O3)[C@@H]12 | – | > 100 | – | 31.5 |
| CCCOC(=O)CC(=O)O[C@@H]1CC[C@]2(C)[C@H]3C[C@@H](OC(C)=O)[C@@H]4[C@@H]([C@]5(C)CC[C@H](C(C)(C)O)O5)CC[C@@]4(C)[C@]3(C)CC[C@H]2C1(C)C | – | 67.8 | – | 27.8 |
| CC(=O)O[C@@H]1C[C@@H]2[C@@]3(C)CC[C@@H](OC(=O)CC(=O)Nc4ccccc4)C(C)(C)[C@@H]3CC[C@@]2(C)[C@]2(C)CC[C@H]([C@]3(C)CC[C@H](C(C)(C)OC(=O)C(=O)Nc4ccccc4)O3)[C@@H]12 | – | > 100 | – | > 100 |
| CCOC(=O)CC(=O)O[C@@H]1CC[C@]2(C)[C@H]3C[C@@H](OC(C)=O)[C@@H]4[C@@H]([C@]5(C)CC[C@H](C(C)(C)O)O5)CC[C@@]4(C)[C@]3(C)CC[C@H]2C1(C)C | – | 64.3 | – | 39.1 |
| CC(=O)O[C@@H]1C[C@@H]2[C@@]3(C)CC[C@@H](OC(=O)CC(=O)N4CCOCC4)C(C)(C)[C@@H]3CC[C@@]2(C)[C@]2(C)CC[C@H]([C@]3(C)CC[C@H](C(C)(C)O)O3)[C@@H]12 | 17.4 | 27.5 | 185 | 30.8 |
| COc1cccc2c1C(=O)c1c(O)c3c(c(O)c1C2=O)C[C@@](O)(C(C)=O)C[C@@H]3O[C@H]1C[C@H](N)[C@H](O)[C@H](C)O1 [DAUNORUBICIN] | – | 16.2 | – | 0.64 |
| COc1ccc(OC)c(NC(=O)CC(=O)O[C@@H]2CC[C@]3(C)[C@H]4C[C@@H](OC(C)=O)[C@@H]5[C@@H]([C@]6(C)CC[C@H](C(C)(C)OC(=O)C(=O)Nc7cc(OC)ccc7OC)O6)CC[C@@]5(C)[C@]4(C)CC[C@H]3C2(C)C)c1 | – | > 100 | – | > 100 |
| CC(=O)O[C@@H]1C[C@@H]2[C@@]3(C)CC[C@@H](OC(=O)CC(=O)NCc4ccccc4)C(C)(C)[C@@H]3CC[C@@]2(C)[C@]2(C)CC[C@H]([C@]3(C)CC[C@H](C(C)(C)OC(=O)C(=O)NCc4ccccc4)O3)[C@@H]12 | – | > 100 | – | > 100 |
| CC(=O)O[C@@H]1C[C@@H]2[C@@]3(C)CC[C@@H](OC(=O)CC(N)=O)C(C)(C)[C@@H]3CC[C@@]2(C)[C@]2(C)CC[C@H]([C@]3(C)CC[C@H](C(C)(C)O)O3)[C@@H]12 | 2.1 | 43.7 | 49.3 | 39.3 |
| CCCCNC(=O)CC(=O)O[C@@H]1CC[C@]2(C)[C@H]3C[C@@H](OC(C)=O)[C@@H]4[C@@H]([C@]5(C)CC[C@H](C(C)(C)O)O5)CC[C@@]4(C)[C@]3(C)CC[C@H]2C1(C)C | – | 24.4 | – | 24.9 |
| CCCCOC(=O)CC(=O)O[C@@H]1CC[C@]2(C)[C@H]3CC[C@@H]4[C@@H]([C@]5(C)CC[C@H](C(C)(C)O)O5)CC[C@@]4(C)[C@]3(C)CC[C@H]2C1(C)C | – | > 100 | – | > 100 |
